Legend:
Assay type in all cases: functional
[1] = test system: T47D; test: Cytotoxicity against human T47D cells assessed as cell growth at 0.01 uM after 48 hrs by sulforhodamine B assay; conditions: read-out: Activity
[2] = test system: BT-549; test: Cytotoxicity against human BT549 cells assessed as cell growth at 0.1 uM after 48 hrs by sulforhodamine B assay; conditions: BT-549, 48 h, read-out: Activity
In short: (§1)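 NCI-60 five-dose screen. Cells were grown in RPMI 1640 with 5% FBS and 2 mM L-glutamine and preincubated 24 h. Compound (DMSO stock) was tested at 0.01, 0.1, 1, 10 and 100 µM for 48 h at 37 °C. Cells were fixed in situ with cold TCA (final 10%) and stained with 0.4% SRB. A515 was read, and percent growth was calculated against time-zero and control plates.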

[3] = test system: DU-145; test: Cytotoxicity against human DU145 cells assessed as cell growth at 100 uM after 48 hrs by sulforhodamine B assay; conditions: DU-145, 48 h, read-out: Activity
In short: (§2)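 Five-dose NCI panel run at 0.01, 0.1, 1, 10 and 100 µM. Cells were in RPMI 1640 with 5% FBS and 2 mM L-glutamine, seeded at 5000–40,000 cells/well and pre-incubated 24 h. Drug was diluted from a DMSO stock into medium with 50 µg/ml gentamicin. Exposure was 48 h at 37 °C, 5% CO2. Cells were fixed with cold TCA and stained with 0.4% SRB, read at 515 nm. Percent growth came from time-zero, control and test absorbances.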

[4] = test system: KM12; test: Cytotoxicity against human KM12 cells assessed as cell growth at 1 uM after 48 hrs by sulforhodamine B assay; conditions: KM12, 48 h, read-out: Activity
[5] = test system: HL-60(TB); test: Cytotoxicity against human HL-60(TB) cells assessed as cell growth at 10 uM after 48 hrs by sulforhodamine B assay; conditions: HL-60, 48 h, read-out: Activity
In short: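 NCI five-dose screen on the HL-60(TB) leukaemia line, grown in RPMI 1640 with 5% FBS and 2 mM L-glutamine and plated for 24 h before dosing. DMSO stocks were diluted in medium. Cells were exposed 48 h at 37 °C, then settled cells were fixed in 16% TCA (final) and stained with SRB, absorbance 515 nm. Percent growth = (Ti−Tz)/(C−Tz)×100, or (Ti−Tz)/Tz×100 when Ti<Tz.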

[6] = test system: MOLT-4; test: Cytotoxicity against human MOLT4 cells assessed as cell growth at 10 uM after 48 hrs by sulforhodamine B assay; conditions: MOLT-4, 48 h, read-out: Activity
[7] = test system: A549; test: Cytotoxicity against human A549 cells assessed as cell growth at 10 uM after 48 hrs by sulforhodamine B assay; conditions: A549, 48 h, read-out: Activity; in short: as §1
[8] = test system: HOP-62; test: Cytotoxicity against human HOP62 cells assessed as cell growth at 10 uM after 48 hrs by sulforhodamine B assay; conditions: HOP-62, 48 h, read-out: Activity; in short: as §2
[9] = test system: SNB-19; test: Cytotoxicity against human SNB19 cells assessed as cell growth at 10 uM after 48 hrs by sulforhodamine B assay; conditions: SNB-19, 48 h, read-out: Activity
[10] = test system: Malme-3M; test: Cytotoxicity against human MALME-3M cells assessed as cell growth at 10 uM after 48 hrs by sulforhodamine B assay; conditions: read-out: Activity
[11] = test system: SK-MEL-2; test: Cytotoxicity against human SK-MEL-2 cells assessed as cell growth at 10 uM after 48 hrs by sulforhodamine B assay; conditions: SK-MEL-2, 48 h, read-out: Activity
[12] = test system: OVCAR-5; test: Cytotoxicity against human OVCAR5 cells assessed as cell growth at 10 uM after 48 hrs by sulforhodamine B assay; conditions: OVCAR-5, 48 h, read-out: Activity
[13] = test system: SR; test: Cytotoxicity against human SR cells assessed as cell growth at 100 uM after 48 hrs by sulforhodamine B assay; conditions: read-out: Activity
[14] = test system: NCI-H522; test: Cytotoxicity against human NCI-H522 cells assessed as cell growth at 10 '-5 M after 48 hrs by sulforhodamine B assay; conditions: NCI-H522, 48 h, read-out: Activity
[15] = test system: SF-268; test: Cytotoxicity against human SF268 cells assessed as cell growth at 10 '-5 M after 48 hrs by sulforhodamine B assay; conditions: SF-268, 48 h, read-out: Activity
[16] = test system: MDA-MB-435; test: Cytotoxicity against human MDA-MB-435 cells assessed as cell growth at 10 '-5 M after 48 hrs by sulforhodamine B assay; conditions: MDA-MB-435, 48 h, read-out: Activity
[17] = test system: M14; test: Growth inhibition of human M14 cells after 48 hrs by sulforhodamine B assay; conditions: M14, 48 h
In short: (§3)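 Adherent NCI-60 lines were grown in RPMI 1640 with 5% FBS and 2 mM L-glutamine, plated at 5000–40,000 cells/well and preincubated 24 h. They were then exposed to five concentrations (0.01–100 µM, from a DMSO stock) for 48 h at 37 °C, 5% CO2. Cells were fixed with cold TCA (10% final, 60 min, 4 °C) and stained with 0.4% SRB. Dye was solubilized in 10 mM Tris base and A515 read. GI50 was derived from time-zero, control and treated absorbances.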

[18] = test system: 786-0; test: Growth inhibition of human 786-0 cells after 48 hrs by sulforhodamine B assay; conditions: 786-0, 48 h; for CC50: read-out: LC50 (the source's name)
In short: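 Cells were in RPMI 1640 with 5% FBS and pre-incubated 24 h. Read-out was TCA fixation, SRB staining and absorbance at 515 nm. GI50 was the concentration where [(Ti−Tz)/(C−Tz)]×100 = 50, taken from log concentration vs % growth curves. It is given as ">" the top concentration when not reached.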

[19] = test system: RXF 393; test: Growth inhibition of human RXF393 cells after 48 hrs by sulforhodamine B assay; conditions: RXF 393, 48 h; in short: as §3
[20] = test system: MDA-MB-231; test: Growth inhibition of human MDA-MB-231 cells after 48 hrs by sulforhodamine B assay; conditions: MDA-MB-231, 48 h; in short: as §3
[21] = test system: SW-620; test: Cytotoxicity against human SW620 cells assessed as cell growth at 0.01 uM after 48 hrs by sulforhodamine B assay; conditions: SW-620, 48 h, read-out: Activity
[22] = test system: SF-268; test: Cytotoxicity against human SF268 cells assessed as cell growth at 0.01 uM after 48 hrs by sulforhodamine B assay; conditions: SF-268, 48 h, read-out: Activity
[23] = test system: SK-MEL-28; test: Cytotoxicity against human SK-MEL-28 cells assessed as cell growth at 0.01 uM after 48 hrs by sulforhodamine B assay; conditions: SK-MEL-28, 48 h, read-out: Activity
[24] = test system: HOP-62; test: Cytotoxicity against human HOP62 cells assessed as cell growth at 10 '-5 M after 48 hrs by sulforhodamine B assay; conditions: HOP-62, 48 h, read-out: Activity
In short: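 Primary one-dose screen across the NCI 60-line panel at 10 µM. Cells were grown in RPMI 1640 with 5% FBS and 2 mM L-glutamine and held 24 h before drug. Drug was diluted from a DMSO concentrate. Exposure was 48 h at 37 °C, 5% CO2. Cells were fixed with TCA and stained with SRB, with absorbance read at 515 nm. Percent growth was calculated against time-zero and untreated control.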

| SMILES | growth at 0.01 µM [1] [%] | growth at 0.1 µM [2] [%] | growth at 100 µM [3] [%] | growth at 1 µM [4] [%] | growth at 10 µM [5] [%] | growth at 10 µM [6] [%] | growth at 10 µM [7] [%] | growth at 10 µM [8] [%] | growth at 10 µM [9] [%] | growth at 10 µM [10] [%] | growth at 10 µM [11] [%] | growth at 10 µM [12] [%] | growth at 100 µM [13] [%] | growth at 10 µM [14] [%] | growth at 10 µM [15] [%] | growth at 10 µM [16] [%] | LC50 [17] [nM] | TGI [17] [nM] | GI50 [18] [nM] | TGI [18] [nM] | also measured |
| --- | --- | --- | --- | --- | --- | --- | --- | --- | --- | --- | --- | --- | --- | --- | --- | --- | --- | --- | --- | --- | --- |
| Cc1ccc2nc(Nc3c(C)cccc3C)sc2c1 | 94 | 99 | 65 | 55 | 30 | 56 | 44 | 39 | 47 | 45 | 48 | 65 | 22 | 19.7 | 61 | -23.7 | > 100000 | > 100000 | > 100000 | > 100000 | CC50 [18]: > 100000 nM; GI50 [19]: 1200 nM; TGI [19]: > 100000 nM; CC50 ([19]; read-out: LC50 (the source's name)): > 100000 nM; GI50 [20]: 528 nM; LC50 (concentration killing 50% of cells) [20]: > 100000 nM; TGI [20]: 59800 nM; growth at 0.01 µM [21]: 97%; growth at 0.01 µM [22]: 94%; growth at 0.01 µM [23]: 94%; growth at 10 µM [24]: 45.7% |
| Clc1cccc(Cl)c1Nc1nc2cccc(Cl)c2s1 | 95 | 101 | -85 | 62 | -47 | -38 | -65 | -93 | -74 | -84 | -64 | -93 | -32 | -64 | -33.9 | -55.9 | 7440 | 3290 | 1030 | 2280 | GI50 [17]: 1460 nM; CC50 [18]: 5030 nM; GI50 [19]: 676 nM; TGI [19]: 2410 nM; GI50 [20]: 304 nM; LC50 (concentration killing 50% of cells) [20]: 4060 nM; TGI [20]: 1420 nM; growth at 0.01 µM [21]: 97%; growth at 0.01 µM [22]: 98%; growth at 0.01 µM [23]: 93%; growth at 10 µM [24]: -38.2% |

Reference: ChEMBL document CHEMBL2040734, “Benzothiazoles: search for anticancer agents” (2012)
